From PubChem
Rows were chosen to be rich in hits. Some 2.1% of all compounds tested hit in one or more screens of this group.
MC4R barr agon – human MC4R agonism via beta-arrestin | P32245 | U2OS MC4R beta-arrestin complementation, luminescence; percent of melanotan II response, DMSO zero | activation, % at 8.9 µM | actives 0.98% (n = 360,000) | AID 540308;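 active means activation above a per-plate cutoff, the mean activation of sample wells on that plate plus 3 SD, cut at about 8% in these data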
Target sequence (P32245 whole entry, looked up): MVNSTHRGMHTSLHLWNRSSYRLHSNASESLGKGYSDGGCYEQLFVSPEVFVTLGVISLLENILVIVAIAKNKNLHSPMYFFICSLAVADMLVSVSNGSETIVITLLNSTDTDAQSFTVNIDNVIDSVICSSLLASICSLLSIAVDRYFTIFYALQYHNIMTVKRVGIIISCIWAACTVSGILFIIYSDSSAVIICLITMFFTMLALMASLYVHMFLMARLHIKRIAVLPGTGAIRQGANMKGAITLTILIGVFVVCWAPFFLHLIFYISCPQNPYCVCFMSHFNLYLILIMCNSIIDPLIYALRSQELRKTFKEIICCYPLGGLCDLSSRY
CFTR F508del cor – CFTR F508del correction in bronchial cells; CFBE cells, YFP halide quenching; stimulated with forskolin plus potentiator P3; % fluorescence drop versus neutral controls; activity (quench increase), % at 7.58 µM; actives 0.36% (n = 350,000);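 active means mean added fluorescence quench of at least 8% versus neutral control, with both replicates also reaching 8%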;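 further: cells transiently co-express mutant CFTR-F508del with the halide-sensitive YFP; corrector assay measuring rescue of mutant channel to the surface after 24 h compound exposure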
SMARCA2 activ – activators of SMARCA2 function; activation, % at 9.1 µM; actives 1% (n = 370,000); MG213 cells, MMTV-luciferase reporter, dexamethasone, overnight; in the data active means activation above about 7.8%;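 further: 0% = vehicle wells and 100% = reference activator wells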
MC4R antagonist – blocks human MC4R cAMP signaling; P32245; MC4R-expressing cells, MTII-stimulated cAMP, LANCE TR-FRET; inhibition, % at 6.5 µM; actives 0.48% (n = 360,000); AID 540295;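 active means inhibition above its plate's cutoff, the mean of tested wells on that plate plus 3 SD, cut at about 29% in these data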;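 further: 0% = Melanotan II alone and 100% = Melanotan II plus saturating MCL0020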
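Assay system: U2OS cells stably expressing human melanocortin 4 receptor (MC4R) / Dosing: 6.5 µM / Timing: compound 30 min, challenge 1 h, detection 1 h / Measured by: Eu-cAMP/anti-cAMP TR-FRET, emission 671 nm / Replicates: singlicate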
SMARCA2 conf – SMARCA2 activation, confirmation screen. shares compounds with SMARCA2 activ. MG213 cells, MMTV-luciferase with dexamethasone, luminescence, overnight; MG213 cells expressing E1A, Rb sequestered; DMSO wells 0%, reference activator 100%. activation, % at 9.1 µM. actives 30% (n = 3,500);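 active means activation above its plate's cutoff, the mean activation of tested wells plus 3 SD, cut at about 7.9% in these data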
GAL4-VP16 Luc – GAL4-VP16 reporter activation counter-screen; activation, % at 9.1 µM; actives 41% (n = 3,500); AID 686939; shares compounds with SMARCA2 activ; HEK293 GAL4-VP16 pG5luc reporter, luciferase luminescence; scaled: DMSO wells 0%, SAHA wells 100%;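 active means activation above the solvent-only control well mean plus 3 SD, averaged across control plates, cut at about 5.2% in these data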
* hit, by the source's call; / = not tested or not shown.

SMILES	MC4R barr agon	CFTR F508del cor	SMARCA2 activ	MC4R antagonist	SMARCA2 conf	GAL4-VP16 Luc
C[C@H](NC(=O)C[C@H]1CC[C@@H](NC(=O)Nc2ccc3c(c2)OCO3)[C@H](CO)O1)c1ccccc1	/	2	/	/	/	/
CC(=O)Nc1cccc(NC(=O)C2CC(=O)N(c3ccc(C)cc3)C2)c1 (configuration not stated)	1	-2	9.5*	8	3	0
CSc1nsc(SCC(=O)Nc2ccccc2)n1	-2	0	8.8*	0	6	1
O=C(C[C@@H]1CC[C@H]2[C@@H](COC[C@H](O)CN2Cc2cccc(C(F)(F)F)c2)O1)NCc1ccc(Cl)cc1	/	-1	/	/	/	/
COc1cccc(-c2onc3ccc(C(C)=O)cc23)c1	0	3	8.4*	14	6	2
COc1ccc2c3c([nH]c2c1)[C@@H](CO)N(S(=O)(=O)c1cn(C)cn1)CC31CCN(CC2CC2)CC1	/	-2	/	/	/	/
Cc1cc2cc(C(c3nnnn3C(C)(C)C)N(Cc3ccco3)CC3CCCO3)c(=O)[nH]c2cc1C (configuration not stated)	-2	/	-4	4	/	/
CCOc1ccc(/C(O)=C2/C(=O)C(=O)N(CCOCCO)C2c2ccccn2)cc1 (configuration not stated)	-1	/	8.6*	12	-1	1
CN1CCCC1CCNc1ccc2c(=O)c3ccccc3oc2c1 (configuration not stated)	0	4	11*	16	14*	8.9*
O=C(O)C[C@@H]1C[C@@H]2c3cc(NC(=O)c4ccc5c(c4)OCO5)ccc3O[C@@H]2[C@@H](CO)O1	/	-5	/	/	/	/
O=C(N/N=C/c1ccc(Cl)cc1)c1ccc2c(c1)OCO2	4	3	2	-4	/	/
CNC(=O)C[C@@H]1CC[C@@H]2[C@H](COC[C@H](O)CN2Cc2ccc(Cl)c(Cl)c2)O1	/	0	/	/	/	/
O=C(CCN1CCCCC1)NCC[C@@H]1CC[C@H](NC(=O)C2CCCC2)[C@@H](CO)O1	/	1	/	/	/	/
COc1ccc(-c2nnc(NC(=O)c3c(OC)cccc3OC)s2)cc1	-2	1	-2	-2	/	/
Clc1ccc2c(NCCNC3CCCCC3)ccnc2c1	-3	7	12*	4	-10	1
COc1cc(Cl)ccc1OCc1cc(C(=O)N(C)C2CCOC2)no1 (configuration not stated)	-3	1	8.7*	16	5	4
CC(=O)Nc1ccc(NC(=O)c2ccc(-c3c(C)noc3C)c3ccoc23)cc1	1	3	8.6*	3	-6	10*
CCOc1cccc(/C=C/c2ccc3cccc(O)c3n2)c1OC	-6	1	14*	-5	-9	28*
N#CC(Cc1cccs1)c1nc2ccccc2[nH]1 (configuration not stated)	0	1	8.6*	7	2	2
c1ccc(-c2noc(-c3ccccc3-c3ccccc3)n2)cc1	0	/	2	10	/	/
O=C(Cn1c(C(=O)c2ccccc2)nc2ccccc21)c1ccc(Cl)cc1	0	3	-1	-9	/	/
O=c1cc(CN2CCCCCCC2)c2ccccc2o1	/	-1	-4	/	/	/
Cc1ccc(CN2C(=O)C(CC(C)C)Nc3ncnc(N4CCN(c5ccccn5)CC4)c32)cc1 (configuration not stated)	-2	-2	1	11	/	/
CN(C)CCNc1ccc(CO)c2oc3ccc(O)cc3c(=O)c12	-2	2	11*	-9	13*	4
C[C@@H](NC(=O)C[C@@H]1C=C[C@H](NC(=O)C2CCC2)[C@@H](CO)O1)c1ccccc1	/	1	/	/	/	/
SMILES	MC4R barr agon	CFTR F508del cor	SMARCA2 activ	MC4R antagonist	SMARCA2 conf	GAL4-VP16 Luc
C[C@H](O)C#Cc1cnc2c(c1)C(=O)N([C@H](C)CO)C[C@@H](C)[C@@H](CN(C)Cc1ccccn1)O2	/	0	/	/	/	/
COc1ccc(CNC(=O)CSc2nc3ccc(C)cc3[nH]2)cc1	0	3	4	23	/	/
O=C(C[C@@H]1CC[C@H](NS(=O)(=O)c2cccc(F)c2)[C@H](CO)O1)NCc1ccc2c(c1)OCO2	/	2	/	/	/	/
Cc1ccc(NC(=S)NC(=O)C2CC2)c(C)c1	-2	0	8.8*	16	4	2
CCOC(=O)c1c(NC(=S)NC)sc2c1CC(C)(C)SC2	1	0	4	19	/	/
O=C(CN1CCN(c2ccccc2)CC1)Nc1nnc(-c2ccccc2)s1	5	/	2	3	/	/
Cc1ccc(N2Cc3ccccc3C2=S)cc1	-3	-2	13*	17	12*	11*
C[C@@H]1CN([C@H](C)CO)C(=O)Cc2cc(NS(=O)(=O)c3cn(C)cn3)ccc2O[C@H]1CN(C)Cc1ccc(Cl)c(Cl)c1	/	-3	/	/	/	/
O=C(Nc1ccc(N2CCCC2)cc1)c1cc(Cl)ccc1Cl	-1	-4	-1	3	/	/
O=C(/C=C/Nc1ccc(F)c(F)c1)c1ccc(Br)cc1	-2	/	3	-5	/	/
O=C(O)c1ccc(S(=O)(=O)N2CCCc3ccccc32)cc1	-2	1	-3	4	/	/
NC(CCc1ccccc1)c1csc(Nc2ccc(C(=O)NCCO)cc2)n1 (configuration not stated)	1	-1	-2	7	/	/
C[C@H]1CN([C@@H](C)CO)S(=O)(=O)c2ccc(-c3ccc(C(=O)N(C)C)cc3)cc2O[C@H]1CN(C)C(=O)C1CCCCC1	/	-2	/	/	/	/
OCC1OC(n2ccc3c(SCc4ccccc4)ncnc32)C(O)C1O (configuration not stated)	-1	4	9.4*	2	8	9.6*
COCC(=O)Nc1ccc2c(c1)C(=O)N(C)C[C@H](OC)[C@H](C)CN(CC1CC1)[C@@H](C)CO2	/	-2	/	/	/	/
CCOC(=O)N1CCN(C(=O)c2ccc3c(=O)n(Cc4ccc(Cl)cc4)c(=S)[nH]c3c2)CC1	-2	/	8.2*	19	-4	1
Cc1noc(C)c1NC(=O)Nc1ccc2c(c1)C(=O)N([C@H](C)CO)C[C@H](C)[C@H](CN(C)C(=O)Nc1c(C)noc1C)O2	/	1	/	/	/	/
Cc1cc(NC(=O)c2ccco2)ncc1NC(=O)Cc1ccccc1	-2	/	11*	-6	12*	3
Cc1ccc(C(=O)CSc2nc3ccccc3c(=O)[nH]2)cc1	-1	/	9.6*	-5	-1	2
O=C(COC(=O)c1ccc(S(=O)(=O)N2CCCC2)cc1)Nc1cccc(F)c1	-1	4	10*	3	1	0
